From ChEMBL document CHEMBL1143582, “Discovery of the alpha7 nicotinic acetylcholine receptor agonists. (R)-3'-(5-Chlorothiophen-2-yl)spiro-1-azabicyclo[2.2.2]octane-3,5'-[1',3']oxazolidin-2'-one as a novel, potent, selective, and orally bioavailable ligand” (J Med Chem, 2005)

Key:
[1] = biological target: T1, Neuronal acetylcholine receptor subunit alpha-7 (Rattus norvegicus, UniProt Q05941); assay: (§1) Inhibition of [125I]alpha-bungarotoxin binding to rat nicotinic acetylcholine receptor alpha7
T1 sequence (Q05941 whole entry): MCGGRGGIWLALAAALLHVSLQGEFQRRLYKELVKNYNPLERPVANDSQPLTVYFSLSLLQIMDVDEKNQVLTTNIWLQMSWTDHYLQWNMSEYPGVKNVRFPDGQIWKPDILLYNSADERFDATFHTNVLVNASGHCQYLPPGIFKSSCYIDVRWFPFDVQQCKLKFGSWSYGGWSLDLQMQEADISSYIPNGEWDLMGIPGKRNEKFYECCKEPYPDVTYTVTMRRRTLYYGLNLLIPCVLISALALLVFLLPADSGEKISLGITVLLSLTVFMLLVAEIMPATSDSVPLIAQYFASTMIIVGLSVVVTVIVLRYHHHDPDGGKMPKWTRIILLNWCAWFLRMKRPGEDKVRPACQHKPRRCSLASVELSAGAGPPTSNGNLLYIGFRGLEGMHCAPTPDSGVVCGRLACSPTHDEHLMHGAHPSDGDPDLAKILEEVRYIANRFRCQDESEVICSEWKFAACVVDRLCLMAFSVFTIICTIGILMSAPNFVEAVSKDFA

[2] = biological target: T1, Neuronal acetylcholine receptor subunit alpha-7; assay: as §1; remark: listed apart in the source
Procedure, shortened: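 Membranes from Wistar rat hippocampus made by sucrose homogenisation and differential centrifugation, then resuspended in 118 mM NaCl, 4.8 mM KCl, 2.5 mM CaCl2, 1.2 mM MgCl2, 20 mM Na-HEPES pH 7.5. Incubated with [125I]-α-bungarotoxin plus compounds, 37 °C, 3 h. Bound label collected by filtration. Nonspecific binding defined with 100 µM (−)-nicotine.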

[3] = Brain permeability is determined by ratio of concentration of compound in brain to that of in plasma (CB/CP) 2 hrs after oral dosing of 10.0 mg/kg (N=3); assay type: ADME, organism-based; design: dose 10 mg/kg, route oral; conditions: rat, read-out: Permeability
Procedure, shortened: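 Rats (N=3) given a single 10 mg/kg oral dose. Brain and plasma concentrations measured 2 h after dosing, and the brain/plasma ratio (CB/CP) calculated. Reported as mean ± SD.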

[4] = Oral bioavailability of compound after peroral dosing of 10.0 mg/kg in rats (N=4); assay type: ADME, organism-based; conditions: rat, in vivo, read-out: BA
[5] = Oral bioavailability of compound after peroral dosing of 1.0 mg/kg in rats (N=4); assay type: ADME, organism-based; conditions: rat, in vivo, read-out: BA
[6] = Maximum plasma concentration after peroral dosing of 1.0 mg/kg in rats (N=4); assay type: ADME, organism-based; design: dose 1 mg/kg, route oral; conditions: rat, po
Procedure, shortened: (§2)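 Rats (N=4) given a single oral dose; plasma sampled over 24 h. AUC0-24h estimated from the plasma concentration-time curve and Cmax taken as the peak plasma level. Reported as mean ± SD.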

[7] = Maximum plasma concentration after peroral dosing of 10.0 mg/kg in rats (N=4); assay type: ADME, organism-based; design: dose 10 mg/kg, route oral; conditions: rat, po; procedure, shortened: as §2
[8] = Area under plasma concentration time curve 24 hours after peroral dosing of 10.0 mg/kg (AUC) in rats (N=4); assay type: ADME, organism-based; design: dose 10 mg/kg, route oral; conditions: rat, po; procedure, shortened: as §2
[9] = Area under plasma concentration time curve 24 hours after peroral dosing of 1.0 mg/kg (AUC) in rats (N=4); assay type: ADME, organism-based; design: dose 1 mg/kg, route oral; conditions: rat, po; procedure, shortened: as §2
[10] = Inhibition of [125I]alpha-bungarotoxin binding to nicotinic acetylcholine receptor […]-delta-gamma from BC3H1 cells; assay type: cell-based, Mus musculus; conditions: bc3h-1
Procedure, shortened: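 BC3H1 muscle cells grown in DMEM with 4 mM L-glutamine and 20% FBS. Membranes from confluent cells washed in HEPES-buffered saline, pH 7.5. Incubated with [125I]-α-bungarotoxin plus compounds, 37 °C, 3 h, then filtered. Nonspecific binding defined with […].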

[11] = biological target: Neuronal acetylcholine receptor; alpha4/beta2 (Rattus norvegicus, UniProt P09483+P12390); assay: Inhibition of [3H]cytisine binding to nicotinic acetylcholine receptor alpha4-beta2 from rat cerebral cortex; assay type: tissue-based
Chain of Neuronal acetylcholine receptor; alpha4/beta2 (P09483 whole entry): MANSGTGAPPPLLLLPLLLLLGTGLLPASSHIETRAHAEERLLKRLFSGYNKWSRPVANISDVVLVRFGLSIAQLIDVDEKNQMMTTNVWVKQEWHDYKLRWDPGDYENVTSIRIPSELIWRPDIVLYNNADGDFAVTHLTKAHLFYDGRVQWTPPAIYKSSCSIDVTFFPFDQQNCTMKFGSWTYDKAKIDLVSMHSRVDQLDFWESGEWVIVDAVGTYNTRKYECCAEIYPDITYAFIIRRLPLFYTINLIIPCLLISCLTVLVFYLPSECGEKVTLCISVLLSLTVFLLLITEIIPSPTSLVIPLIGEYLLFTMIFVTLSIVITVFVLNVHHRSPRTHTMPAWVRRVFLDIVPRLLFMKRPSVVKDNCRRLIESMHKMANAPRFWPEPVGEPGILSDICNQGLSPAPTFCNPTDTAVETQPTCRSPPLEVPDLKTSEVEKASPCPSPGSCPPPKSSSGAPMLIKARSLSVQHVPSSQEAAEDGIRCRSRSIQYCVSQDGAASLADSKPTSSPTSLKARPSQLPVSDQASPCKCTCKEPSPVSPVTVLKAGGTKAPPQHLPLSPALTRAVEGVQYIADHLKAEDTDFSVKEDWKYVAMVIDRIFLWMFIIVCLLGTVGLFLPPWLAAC
Chain of Neuronal acetylcholine receptor; alpha4/beta2 (P12390 whole entry): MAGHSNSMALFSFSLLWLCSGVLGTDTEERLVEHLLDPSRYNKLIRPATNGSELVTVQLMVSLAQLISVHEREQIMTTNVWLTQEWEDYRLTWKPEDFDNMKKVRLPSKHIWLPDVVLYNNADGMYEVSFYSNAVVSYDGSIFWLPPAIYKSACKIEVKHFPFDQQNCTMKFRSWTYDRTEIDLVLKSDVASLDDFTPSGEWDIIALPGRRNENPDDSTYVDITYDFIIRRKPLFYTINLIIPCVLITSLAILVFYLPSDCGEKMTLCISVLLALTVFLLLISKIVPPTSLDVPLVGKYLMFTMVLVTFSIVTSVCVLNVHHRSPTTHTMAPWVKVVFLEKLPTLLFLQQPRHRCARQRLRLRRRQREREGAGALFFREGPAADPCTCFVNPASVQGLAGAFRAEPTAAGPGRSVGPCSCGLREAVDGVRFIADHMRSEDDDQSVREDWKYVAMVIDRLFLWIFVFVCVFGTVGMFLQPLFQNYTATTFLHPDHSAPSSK
Procedure, shortened: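 Wistar rat cerebral cortex membranes in 120 mM NaCl, 2.5 mM KCl, 1 mM CaCl2, 1 mM MgCl2, 50 mM Tris-HCl pH 7.4. Incubated with [3H]cytisine plus compounds, 4 °C, 75 min. Filtered and counted by liquid scintillation. Nonspecific binding defined with 100 µM (−)-nicotine.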

[12] = Brain permeability is determined by ratio of concentration of compound in brain to that of in plasma (CB/CP) 1 hr after subcutaneous dosing of 1.0 mg/kg (N=3); assay type: ADME, organism-based; design: dose 1 mg/kg, route subcutaneous; conditions: rat, sc, read-out: Permeability
Procedure, shortened: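 Rats (N=3) given a single 1 mg/kg sc dose. Brain and plasma concentrations measured 1 h later, and the brain/plasma ratio (CB/CP) calculated. Reported as mean ± SD.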

[13] = Half-life of plasma concentration after intravenous dosing of 1 mg/kg in rats (N=4); conditions: rat

SMILES | Ki [1] | IC50 [2] | other results
c1ccc2sc(CO[C@@H]3CN4CCC3CC4)cc2c1 | 13 nM |  | 
O=C1O[C@]2(CN3CCC2CC3)CN1c1nc2ccccc2s1 | 430 nM |  | 
O=C1O[C@]2(CN3CCC2CC3)CN1c1nc2ccccc2o1 |  | > 1000 nM | 
N#Cc1ccc(N2C[C@@]3(CN4CCC3CC4)OC2=O)s1 | 85 nM |  | 
O=C1O[C@]2(CN3CCC2CC3)CN1c1cc2ccccc2o1 | 370 nM |  | 
O=C1OC2(CN3CCC2CC3)CN1c1ccccc1 (stereo unspecified) |  | > 1000 nM | 
CC(C)c1ccc(N2C[C@@]3(CN4CCC3CC4)OC2=O)s1 | 65 nM |  | 
O=C1O[C@]2(CN3CCC2CC3)CN1c1ccsc1 |  | > 1000 nM | 
O=C1O[C@]2(CN3CCC2CC3)CN1c1ccc(Br)s1 | 4 nM |  | 
Cc1cc(N2C[C@@]3(CN4CCC3CC4)OC2=O)sc1C |  | > 1000 nM | 
Cc1ccc(N2C[C@@]3(CN4CCC3CC4)OC2=O)s1 | 12 nM |  | 
CC(O)c1ccc(N2C[C@@]3(CN4CCC3CC4)OC2=O)s1 (stereo partly specified) | 145 nM |  | 
O=C1O[C@]2(CN3CCC2CC3)CN1c1cc2ccccc2s1 | 75 nM |  | 
Cc1csc(N2C[C@@]3(CN4CCC3CC4)OC2=O)c1 |  | > 1000 nM | 
O=C1O[C@@]2(CN3CCC2CC3)CN1c1cc2ccccc2s1 |  | > 1000 nM | 
O=C1O[C@]2(CN3CCC2CC3)CN1c1ccc2ccccc2c1 | 31 nM |  | 
O=C1O[C@]2(CN3CCC2CC3)CN1c1ccc(Cl)s1 | 9 nM |  | Kp at 2 h [3]: 59; bioavailability [4]: 108%; bioavailability [5]: 52%; Cmax [6]: 56 ng/mL; Cmax [7]: 997 ng/mL; AUC at 24 h [8]: 4640 ng·h/mL; AUC at 24 h [9]: 224 ng·h/mL; IC50 [10]: > 10000 nM; Ki [11]: 1800 nM
O=C1NC[C@@]2(CN3CCC2CC3)O1 |  |  | bioavailability [4]: 103%; Kp at 1 h [12]: 0.76; Cmax [7]: 1580 ng/mL; AUC at 24 h [8]: 5390 ng·h/mL; IC50 [10]: > 10000 nM
O=C1O[C@]2(CN3CCC2CC3)CN1c1ccccn1 |  | > 1000 nM | 
O=C1O[C@@]2(CN3CCC2CC3)CN1c1ccc2ccccc2c1 | 205 nM |  | 
O=C1O[C@]2(CN3CCC2CC3)CN1c1cccs1 | 80 nM |  | 
CCc1ccc(N2C[C@@]3(CN4CCC3CC4)OC2=O)s1 | 21 nM |  | 
CC(=O)c1ccc(N2C[C@@]3(CN4CCC3CC4)OC2=O)s1 | 190 nM |  | 
Cc1ccsc1N1C[C@@]2(CN3CCC2CC3)OC1=O |  | > 1000 nM | 
O=C(CC1CN2CCC1CC2)c1cc2ccccc2s1 (single isomer, unassigned; (+)) | 65 nM |  | 
COc1ccc(/C=C2\CCCN=C2c2cccnc2)c(OC)c1 [GTS-21] | 220 nM |  | Kp at 2 h [3]: < 0.3; bioavailability [4]: 14%; Cmax [7]: 138 ng/mL; AUC at 24 h [8]: 453 ng·h/mL; half-life [13]: 28.2 min; IC50 [10]: > 10000 nM; Ki [11]: 84 nM
